The subject of assay [1] is Trypanosoma cruzi. Description: Antitrypanosomal activity against extracellular Trypanosoma cruzi Tulahuen clone C4. It is filed as functional, organism-based.
The subject of the next assay is Vero. Put plainly: Cytotoxicity against african green monkey Vero cells after 4 hrs by MTT assay. The format is cell-based. The settings on record: Chlorocebus sabaeus. The gist of the method: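 Adherent Vero cells were treated with compound and incubated 4 h at 37°. Viability was read from MTT reduction in an ELISA reader at 570 nm.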
The test system of assay [2] is Trypanosoma cruzi. Put plainly: Antitrypanosomal activity against intracellular Trypanosoma cruzi Tulahuen clone C4 assessed as cleavage of […]. The format is functional, organism-based. The gist of the method: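 Transgenic T. cruzi (Tulahuen strain, clone C4) expressing β-galactosidase were exposed to added compound. Growth of the intracellular form was read as cleavage of chlorophenol red-β-D-galactoside (CPRG) at 570 nm.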

Consider `C=CC1=C(C)[C@@H]2CC[C@H]3[C@](C)(CO)CCC[C@]3(C)[C@H]2CC1`, for which the IC50 (usually the midpoint of a concentration-inhibition curve) in the assay on Trypanosoma cruzi [1] came to 48 µM.

Regarding `C=CC1=C(C)[C@@H]2C[C@@H](OC(C)=O)[C@H]3[C@](C)(CO)CCC[C@]3(C)[C@H]2CC1`, the IC50 with Trypanosoma cruzi [1] is 56.7 µM; in the assay with Vero, 178 µM; with Trypanosoma cruzi [2], 76.5 µM.

For the compound `C[C@]1(CO)CCC[C@]2(C)[C@H]3CC(=O)[C@@]4(C)[C@@H]([C@@H]3CC[C@@H]12)[C@@H]4CO`, 433 µM corresponded to half-maximal inhibition with Vero (IC50).

On to `C=CC1=C(C)[C@@H]2CC(=O)[C@H]3[C@](C)(COC(C)=O)CCC[C@]3(C)[C@H]2CC1`, for which the IC50 was 17.7 µM in the assay on Trypanosoma cruzi [1], 238 µM with Vero and 79.1 µM in the assay on Trypanosoma cruzi [2].

Turning to `CC(=O)OC[C@]1(C)CCC[C@]2(C)[C@H]3CCC(C=O)=C(C)[C@@H]3CC(=O)[C@@H]12`, the values for the IC50 in the assay with Trypanosoma cruzi [1], in the assay with Vero and with Trypanosoma cruzi [2] were 40.4 µM, 416 µM and 61.4 µM, respectively.

Regarding `C=CC1=C(C)[C@@H]2C[C@@H](O)[C@H]3[C@](C)(CO)CCC[C@]3(C)[C@H]2CC1`, the IC50 in the assay on Trypanosoma cruzi [2] was 16 µM.

As for `C=CC1=C(C)[C@@H]2C[C@@H](O)[C@H]3[C@](C)(COC(C)=O)CCC[C@]3(C)[C@H]2CC1`, 11 µM corresponded to half-maximal inhibition in the assay with Trypanosoma cruzi [1] (IC50).

Consider `C=C[C@@]1(O)CC[C@H]2[C@@H](C[C@@H](O)[C@H]3[C@](C)(COC(C)=O)CCC[C@]23C)C1=C`, for which half-maximal inhibition in the assay with Trypanosoma cruzi [1] (IC50) required 16 µM.

For `CO[C@@]12C[C@H]3[C@@H]([C@@H](O)[C@@H](OC(C)=O)[C@H]4[C@](C)(COC(C)=O)CCC[C@]34C)[C@@H](C)C1=CC(=O)O2` [CHAGRESLACTONE], the IC50 stood at 75 µM in the assay with Trypanosoma cruzi [1] and 225 µM in the assay with Vero.

Turning to `C=CC1=C(CO)[C@@H]2C[C@@H](O)[C@H]3[C@](C)(COC(C)=O)CCC[C@]3(C)[C@H]2CC1` [CHAGRESNOL], the IC50 was found to be 38.8 µM with Trypanosoma cruzi [1], 156 µM with Vero and 76 µM in the assay with Trypanosoma cruzi [2].

Turning to `CC(=O)OC[C@H]1[C@@H]2[C@@H]3CC[C@H]4[C@@](C)(CO)CCC[C@]4(C)[C@H]3CC(=O)[C@@]21C` [CHAGRESNONE], the IC50 came to 56.9 µM with Trypanosoma cruzi [1], 448 µM with Vero and 95.5 µM with Trypanosoma cruzi [2].

These data come from ChEMBL document CHEMBL1148923, “Novel cassane and cleistanthane diterpenes from Myrospermum frutescens: absolute stereochemistry of the cassane diterpene series” (J Nat Prod, 2004).
